Measurements from ChEMBL document CHEMBL5724801, “EUbOPEN Chemogenomics Library - Multiplex” (2024).
Several values for one entry are separate records, joined by “and”; a condition that tells them apart may be missing. Equal entries are not always repeated. Non-standard residues stand in square brackets, D forms with d. Residues, ends and D or L forms follow the SMILES beside them.

Test system: Fibroblast
Experiment: Multiplex assay against human fibroblast
Assay type: toxicity, cell-based
Summary of the method: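 Values for tubulin, mitochondrial-mass and membrane-permeability phenotypes are per cents of cells with healthy nuclei. These cells were identified by CellPathfinder machine-learning gating of live cells that had been stained at seeding with Hoechst33342, BioTracker Green Microtubule Cytoskeleton Dye, MitoTracker Red and Annexin V Alexa Fluor 680 and imaged on a CQ1 microscope at 37°C and 5% CO2 after compound addition. The gating first set Hoechst high-intensity objects apart from normal cells, then split normal cells into healthy, pyknosed or fragmented nuclei, and pyknosed cells into mitotic or apoptotic.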

[1] = 12 h, 1 µM, compound concentration 1 uM
[2] = 12 h, 10 µM, compound concentration 10 uM
[3] = 24 h, 1 µM, compound concentration 1 uM
[4] = 24 h, 10 µM, compound concentration 10 uM
[5] = 48 h, 1 µM, compound concentration 1 uM
[6] = 48 h, 10 µM, compound concentration 10 uM

For `CC(C)C[C@@H]1NC(=O)[C@@H](C(C)C)NC(=O)[C@@H]2CCCN2C(=O)[C@@H](CC(=O)O)NC(=O)[C@@H](Cc2c[nH]c3ccccc23)NC1=O` [BQ-123] (cyclo(L[dW][dD]P[dV])), the “Population Apoptotic (%)” value [1] was 57% and 21%, the “Population Fragmented Nuclei (%)” value [1] was 18% and 22% and the “Population Healthy Nuclei (%)” value [1] was 68% and 58%. The “Population Hoechst High Intensity Objects (%)” value [1] was 0% and 3%, the “Population Membrane Permeable-Phenotype (%)” value [1] was 1% and 5% and the “Population Mitochondria Different-Phenotype (%)” value [1] was 11% and 2%. The “Population Mitotic Cells (%)” value [1] was 42% and 78%, the “Population Normal (%)” value [1] was 100% and 96% and the “Population Pyknosed Nuclei (%)” value [1] was 13% and 18%. For the same molecule, the “Population Tubulin-Different-Phenotype (%)” value [1] was 31%, the “Total Cell Count” value [1] was 105 and 157 and the “Population Apoptotic (%)” value [2] was 48% and 33%. The “Population Fragmented Nuclei (%)” value [2] was 15% and 30%, the “Population Healthy Nuclei (%)” value [2] was 65% and 48% and the “Population Hoechst High Intensity Objects (%)” value [2] was 2%. For the same molecule, the “Population Membrane Permeable-Phenotype (%)” value [2] was 0% and 4%, the “Population Mitochondria Different-Phenotype (%)” value [2] was 9% and 3% and the “Population Mitotic Cells (%)” value [2] was 52% and 66%. For the same molecule, the “Population Normal (%)” value [2] was 97%, the “Population Pyknosed Nuclei (%)” value [2] was 18% and 20% and the “Population Tubulin-Different-Phenotype (%)” value [2] was 33% and 46%. For the same molecule, the “Total Cell Count” value [2] was 136 and 134, the “Population Apoptotic (%)” value [3] was 53% and 24% and the “Population Fragmented Nuclei (%)” value [3] was 19% and 23%. For the same molecule, the “Population Healthy Nuclei (%)” value [3] was 66% and 57%, the “Population Hoechst High Intensity Objects (%)” value [3] was 1% and 6% and the “Population Membrane Permeable-Phenotype (%)” value [3] was 0% and 3%. For the same molecule, the “Population Mitochondria Different-Phenotype (%)” value [3] was 5% and 3%, the “Population Mitotic Cells (%)” value [3] was 46% and 75% and the “Population Normal (%)” value [3] was 98% and 93%. The “Population Pyknosed Nuclei (%)” value [3] was 14% and 18%, the “Population Tubulin-Different-Phenotype (%)” value [3] was 24% and 25% and the “Total Cell Count” value [3] was 107 and 166. For the same molecule, the “Population Apoptotic (%)” value [4] was 50% and 29%, the “Population Fragmented Nuclei (%)” value [4] was 19% and 27% and the “Population Healthy Nuclei (%)” value [4] was 64% and 50%. For the same molecule, the “Population Hoechst High Intensity Objects (%)” value [4] was 8% and 0%, the “Population Membrane Permeable-Phenotype (%)” value [4] was 1% and 11% and the “Population Mitochondria Different-Phenotype (%)” value [4] was 5% and 3%. The “Population Mitotic Cells (%)” value [4] was 50% and 70%, the “Population Normal (%)” value [4] was 91% and 99% and the “Population Pyknosed Nuclei (%)” value [4] was 15% and 22%. The “Population Tubulin-Different-Phenotype (%)” value [4] was 32% and 50%, the “Total Cell Count” value [4] was 123 and the “Population Apoptotic (%)” value [5] was 50% and 52%. The “Population Fragmented Nuclei (%)” value [5] was 18% and 28%, the “Population Healthy Nuclei (%)” value [5] was 70% and 56% and the “Population Hoechst High Intensity Objects (%)” value [5] was 3% and 4%. For the same molecule, the “Population Membrane Permeable-Phenotype (%)” value [5] was 0% and 2%, the “Population Mitochondria Different-Phenotype (%)” value [5] was 12% and 4% and the “Population Mitotic Cells (%)” value [5] was 50% and 48%. The “Population Normal (%)” value [5] was 96% and 95%, the “Population Pyknosed Nuclei (%)” value [5] was 11% and 15% and the “Population Tubulin-Different-Phenotype (%)” value [5] was 25% and 39%. The “Total Cell Count” value [5] was 109 and 172, the “Population Apoptotic (%)” value [6] was 70% and 46% and the “Population Fragmented Nuclei (%)” value [6] was 26% and 45%. For the same molecule, the “Population Healthy Nuclei (%)” value [6] was 59% and 42%, the “Population Hoechst High Intensity Objects (%)” value [6] was 5% and 6% and the “Population Membrane Permeable-Phenotype (%)” value [6] was 1% and 9%. The “Population Mitochondria Different-Phenotype (%)” value [6] was 5% and 3%, the “Population Mitotic Cells (%)” value [6] was 29% and 53% and the “Population Normal (%)” value [6] was 94% and 93%. For the same molecule, the “Population Pyknosed Nuclei (%)” value [6] was 13% and 12%, the “Population Tubulin-Different-Phenotype (%)” value [6] was 38% and 51% and the “Total Cell Count” value [6] was 129 and 130.

In the case of `C[C@@H]1CN(Cc2ccc(F)cc2)CCN1C(=O)COc1ccc(Cl)cc1NC(N)=O` [BX 471 FREE BASE], the “Population Apoptotic (%)” value [1] was 23% and 38%, the “Population Fragmented Nuclei (%)” value [1] was 10% and 26% and the “Population Healthy Nuclei (%)” value [1] was 73% and 47%. The “Population Hoechst High Intensity Objects (%)” value [1] was 3% and 7%, the “Population Mitotic Cells (%)” value [1] was 76% and 61% and the “Population Normal (%)” value [1] was 96% and 92%. For the same molecule, the “Population Pyknosed Nuclei (%)” value [1] was 15% and 26%, the “Population Tubulin-Different-Phenotype (%)” value [1] was 35% and 48% and the “Total Cell Count” value [1] was 138 and 182. The “Population Apoptotic (%)” value [2] was 38% and 40%, the “Population Fragmented Nuclei (%)” value [2] was 27% and 36% and the “Population Healthy Nuclei (%)” value [2] was 45% and 27%. For the same molecule, the “Population Hoechst High Intensity Objects (%)” value [2] was 7% and 11%, the “Population Mitotic Cells (%)” value [2] was 61% and 60% and the “Population Normal (%)” value [2] was 92% and 88%. For the same molecule, the “Population Pyknosed Nuclei (%)” value [2] was 26% and 35%, the “Population Tubulin-Different-Phenotype (%)” value [2] was 81% and 77% and the “Total Cell Count” value [2] was 240 and 126. For the same molecule, the “Population Apoptotic (%)” value [3] was 52% and 51%, the “Population Fragmented Nuclei (%)” value [3] was 13% and 20% and the “Population Healthy Nuclei (%)” value [3] was 74% and 52%. For the same molecule, the “Population Hoechst High Intensity Objects (%)” value [3] was 0% and 6%, the “Population Mitotic Cells (%)” value [3] was 47% and 48% and the “Population Normal (%)” value [3] was 99% and 93%. For the same molecule, the “Population Pyknosed Nuclei (%)” value [3] was 11% and 27%, the “Population Tubulin-Different-Phenotype (%)” value [3] was 33% and 52% and the “Total Cell Count” value [3] was 147 and 160. The “Population Apoptotic (%)” value [4] was 43% and 46%, the “Population Fragmented Nuclei (%)” value [4] was 28% and 34% and the “Population Healthy Nuclei (%)” value [4] was 43% and 36%. The “Population Hoechst High Intensity Objects (%)” value [4] was 4% and 8%, the “Population Mitotic Cells (%)” value [4] was 56% and 53% and the “Population Normal (%)” value [4] was 95% and 91%. The “Population Pyknosed Nuclei (%)” value [4] was 28% and 29%, the “Population Tubulin-Different-Phenotype (%)” value [4] was 75% and 89% and the “Total Cell Count” value [4] was 225 and 118. The “Population Apoptotic (%)” value [5] was 55% and 63%, the “Population Fragmented Nuclei (%)” value [5] was 16% and 31% and the “Population Healthy Nuclei (%)” value [5] was 67% and 55%. For the same molecule, the “Population Hoechst High Intensity Objects (%)” value [5] was 5%, the “Population Mitotic Cells (%)” value [5] was 45% and 36% and the “Population Normal (%)” value [5] was 94% and 97%. The “Population Pyknosed Nuclei (%)” value [5] was 15% and 13%, the “Population Tubulin-Different-Phenotype (%)” value [5] was 40% and 54% and the “Total Cell Count” value [5] was 138 and 172. For the same molecule, the “Population Apoptotic (%)” value [6] was 58% and 41%, the “Population Fragmented Nuclei (%)” value [6] was 31% and 42% and the “Population Healthy Nuclei (%)” value [6] was 49% and 42%. For the same molecule, the “Population Hoechst High Intensity Objects (%)” value [6] was 7% and 6%, the “Population Mitotic Cells (%)” value [6] was 41% and 58% and the “Population Normal (%)” value [6] was 92% and 93%. The “Population Pyknosed Nuclei (%)” value [6] was 18% and 14%, the “Population Tubulin-Different-Phenotype (%)” value [6] was 77% and 91% and the “Total Cell Count” value [6] was 234 and 122.
